In data set [1] the test system is Mus musculus. The data set is described as follows: Hypouricemic activity in Kunming mouse model of xanthine/potassium oxonate-induced acute hyperuricemia assessed as decrease in serum uric acid level at 2 mg/kg administered 3 hrs prior to xanthine/potassium oxonate and measured after 6 hrs relative to control. It counts as functional. Set-up: scale not given: the % may be the effect or the level left. As to conditions: time 9 hrs. Put shortly: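 Male Kunming mice, hyperuricemia induced by intragastric xanthine plus subcutaneous potassium oxonate (0.2 mL each). […] Groups: normal vehicle, untreated model, active control, test. Serum uric acid measured. Decrease ratio = (model SUA − compound SUA)/(model SUA − vehicle SUA).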

Data set [2] concerns Mus musculus. The data set is described as follows: Potency index, ratio of lesinurad to test compound for hypouricemic activity in Kunming mouse model of xanthine/potassium oxonate-induced acute hyperuricemia assessed as decrease in serum uric acid level at 2 mg/kg administered 3 hrs prior to xanthine/potassium oxonate and measured after 6 hrs. It counts as functional.
Data set [3] is described as follows: Sub-acute toxicity in Kunming mouse assessed as hepatocellular condensation of liver at 50 mg/kg, po administered as single dose every other day for 14 days by H and E staining based assay. Type of data set: organism-based. As to conditions: in vivo, 336 h, time 14 day.
Data set [4] is described as follows: Sub-acute toxicity in Kunming mouse assessed as edema in proximal tubule at 50 mg/kg, po administered as single dose every other day for 14 days by H and E staining based assay. It counts as organism-based. As to conditions: in vivo, 336 h, time 14 day. Put shortly:
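Kunming mice, n = 4 per sex, fasted 12 h. Dosed orally on D0, D2, D4, D6, D8, D10 and D12; controls received an equal volume of vehicle. Weighed before each dose. Killed at D14; heart, liver, spleen, lung and kidney taken for haematoxylin and eosin staining.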

Data set [5] is described as follows: Sub-acute toxicity in Kunming mouse assessed as ballooning degeneration of liver at 50 mg/kg, po administered as single dose every other day for 14 days by H and E staining based assay. Type of data set: organism-based. As to conditions: in vivo, 336 h, time 14 day.
A short description of data set [6]: Sub-acute toxicity in Kunming mouse assessed as congestion in hepatic central vein at 50 mg/kg, po administered as single dose every other day for 14 days by H and E staining based assay. As to conditions: in vivo, 336 h, time 14 day. It counts as organism-based.
Data set [7] in a line: Sub-acute toxicity in Kunming mouse assessed as hydropic degeneration of hepatocytes at 50 mg/kg, po administered as single dose every other day for 14 days by H and E staining based assay. Type of data set: organism-based. As to conditions: in vivo, 336 h, time 14 day.
Data set [8] is described as follows: Cmax in male Kunming mouse at 50 mg/kg, po by LC-MS/MS analysis. It counts as ADME, organism-based. Set-up: route oral, dose 50 mg/kg. As to conditions: in vivo. Put shortly:
(§1)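 Male Kunming mice, ten in total, split into five groups; single oral dose in PEG 400/normal saline (70/30, v/v). Blood taken from submandibular or saphenous vein into K2EDTA tubes at 0.25, 0.5, 1, 2, 4, 8, 24, 48, 72 h. Plasma spun at about 4 °C and kept at -70 °C. Acetonitrile precipitation with dexamethasone internal standard, then LC-MS/MS against plasma standard curves.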

A short description of data set [9]: Half-life in male Kunming mouse at 50 mg/kg, po by LC-MS/MS analysis. Type of data set: ADME, organism-based. As to conditions: in vivo. Put shortly: as §1
Data set [10] in a line: Tmax in male Kunming mouse at 50 mg/kg, po by LC-MS/MS analysis. It counts as ADME, organism-based. As to conditions: in vivo. In outline:
as §1

Data set [11] can be described thus: AUC (0 to infinity) in male Kunming mouse at 50 mg/kg, po by LC-MS/MS analysis. It counts as ADME, organism-based. Set-up: route oral, time infinity, dose 50 mg/kg. As to conditions: in vivo. Put shortly: as §1
Data set [12] is described as follows: MRT (0 to infinity) in male Kunming mouse at 50 mg/kg, po by LC-MS/MS analysis. As to conditions: in vivo. It counts as ADME, organism-based. In outline: as §1
A short description of data set [13]: AUC (0 to t) in male Kunming mouse at 50 mg/kg, po by LC-MS/MS analysis. It counts as ADME, organism-based. As to conditions: in vivo. Also noted: dose 50 mg/kg. In outline:
as §1

Data set [14] can be described thus: Cmax in male Kunming mouse at 2 mg/kg, po by LC-MS/MS analysis. As to conditions: in vivo. Also noted: route oral, dose 2 mg/kg. It counts as ADME, organism-based. In outline: as §1
The nature of data set [15]: Tmax in male Kunming mouse at 2 mg/kg, po by LC-MS/MS analysis. Type of data set: ADME, organism-based. As to conditions: in vivo. Put shortly:
as §1

Data set [16] can be described thus: Half-life in male Kunming mouse at 2 mg/kg, po by LC-MS/MS analysis. Type of data set: ADME, organism-based. As to conditions: in vivo. In outline:
as §1

A short description of data set [17]: MRT (0 to infinity) in male Kunming mouse at 2 mg/kg, po by LC-MS/MS analysis. It counts as ADME, organism-based. As to conditions: in vivo. Put shortly: as §1
Data set [18] can be described thus: AUC (0 to infinity) in male Kunming mouse at 2 mg/kg, po by LC-MS/MS analysis. Type of data set: ADME, organism-based. Set-up: time infinity, route oral, dose 2 mg/kg. As to conditions: in vivo. Put shortly: as §1
Data set [19] is described as follows: AUC (0 to t) in male Kunming mouse at 2 mg/kg, po by LC-MS/MS analysis. Type of data set: ADME, organism-based. Set-up: dose 2 mg/kg. As to conditions: in vivo. Put shortly:
as §1

Data set [20] is described as follows: Sub-acute toxicity in female Kunming mouse assessed as increase in body weight at 50 mg/kg, po administered once every second day for 14 days. As to conditions: in vivo, 336 h, time 14 day. Type of data set: organism-based.
A short description of data set [21]: Sub-acute toxicity in male Kunming mouse assessed as increase in body weight at 50 mg/kg, po administered once every second day for 14 days. As to conditions: in vivo, 336 h, time 14 day. Type of data set: organism-based.
A short description of data set [22]: Acute toxicity in female Kunming mouse assessed as change in body weight at 500 mg/kg, ig measured for 1 week. Type of data set: organism-based. As to conditions: in vivo, po, 168 h, time 1 weeks.
A short description of data set [23]: Acute toxicity in Kunming mouse assessed as induction of abnormal behaviors by measuring lethargy at 500 mg/kg, ig. It counts as organism-based. As to conditions: in vivo, po.
Data set [24] is described as follows: Acute toxicity in male Kunming mouse assessed as change in body weight at 500 mg/kg, ig measured for 1 week. Type of data set: organism-based. As to conditions: in vivo, po, 168 h, time 1 weeks.
Data set [25] is described as follows: Acute toxicity in Kunming mouse assessed as induction of abnormal behaviors by measuring clonic convulsion at 500 mg/kg, ig. It counts as organism-based. As to conditions: in vivo, po.
Data set [26] is described as follows: Acute toxicity in Kunming mouse assessed as induction of abnormal behaviors by measuring anorexia at 500 mg/kg, ig. It counts as organism-based. As to conditions: in vivo, po.
Data set [27] is described as follows: Acute toxicity in Kunming mouse assessed as death at 250 mg/kg, ig measured for 1 week relative to control. Type of data set: organism-based. As to conditions: in vivo, po, 168 h, time 1 weeks. Put shortly: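 Kunming mice of 10-12 g, 12 per group (6 male, 6 female), fasted 12 h. Single intragastric dose of a suspension in 5% CMC-Na. Deaths, behaviour (lethargy, clonic convulsion, anorexia, ruffled fur) and body weight followed for one week and compared with vehicle controls.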

For a further data set, the species on record is Rattus norvegicus. The data set is described as follows: Hypouricemic activity in rat model of xanthine/potassium oxonate-induced acute hyperuricemia assessed as decrease in serum uric acid level relative to control. Type of data set: functional. Also noted: scale not given: the % may be the effect or the level left.

2 molecules from ChEMBL document CHEMBL4665798, “Novel Human Urate Transporter 1 Inhibitors as Hypouricemic Drug Candidates with Favorable Druggability” (J Med Chem, 2020) can be followed below.

As to `CC(Sc1nc2ncccc2n1-c1ccc(C#N)c2ccccc12)C(=O)O` (centres undefined), in the data set on Mus musculus [1], the Activity came to 95.01%. In addition, the Ratio with Mus musculus [2] is reported as 2.8.

On to `O=C(O)CSc1nnc(Br)n1-c1ccc(C2CC2)c2ccccc12`, for which the Activity result in data set [3] is recorded as “Toxic”; in data set [4] it was “Toxic”; in [5], “Toxic”; in data set [6], “Toxic”; in data set [7] it was “Toxic”; in [20] it was “Non-Toxic”. Also, the Activity entry in data set [21], in data set [22], in data set [23], in [24], in data set [25] and in data set [26] was “Non-Toxic” each time. Further, the Activity entry is on record as “Toxic” in data set [27], 52.99% in the data set listed under Rattus norvegicus and 27.06% in the data set with Mus musculus [1]. The Cmax is 26500 ng/mL in data set [8] and 1500 ng/mL in data set [14]. The half-life is 7.46 h in data set [9] and 3.08 h in [16]. Further, the values for the Tmax in data set [10] and in [15] were 1 h and 0.667 h, respectively. Moreover, the AUC(0-inf) in [11] turned out to be 145000 ng·h/mL; in data set [18], 7120 ng·h/mL. Further, the values for the MRT inf in data set [12] and in [17] were 6.35 h and 5.09 h, respectively. Further, the figures for the area under the curve AUC(0-t) in [13] and in [19] were 144000 ng·h/mL and 7080 ng·h/mL, respectively.

For orientation: Cmax means the peak of the concentration-time curve. The term half-life denotes the time needed for the level to fall by half in the phase considered. What is called Tmax is the time at which the peak concentration occurs. As usually defined, the AUC(0-inf) is total exposure, with the tail of the curve extrapolated. The MRT inf is a mean duration of stay, worked out from the concentration-time curve. For orientation: AUC(0-t) means exposure summed from dosing to a finite time, without extrapolation to infinity.
